Screening results: PubChem, several laboratories
Hits are enriched below; roughly 2.6% of the tested compounds scored in any of these assays.
PGE2 EP2 inh: blocks the human prostaglandin E2 receptor EP2 | inhibition, % at 25 µM | P43116 | C6 glioma cells expressing human EP2, cAMP TR-FRET; cells stimulated with saturating PGE2 | AID 1422 | hit rate 0.52% among 260,000;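 active = percent inhibition above 40 after rounding to a whole number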;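 note: rat C6 glioma host cells with rolipram phosphodiesterase inhibitor present; the protocol text gives 20 µM as final concentration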
Target sequence (P43116 whole entry, looked up): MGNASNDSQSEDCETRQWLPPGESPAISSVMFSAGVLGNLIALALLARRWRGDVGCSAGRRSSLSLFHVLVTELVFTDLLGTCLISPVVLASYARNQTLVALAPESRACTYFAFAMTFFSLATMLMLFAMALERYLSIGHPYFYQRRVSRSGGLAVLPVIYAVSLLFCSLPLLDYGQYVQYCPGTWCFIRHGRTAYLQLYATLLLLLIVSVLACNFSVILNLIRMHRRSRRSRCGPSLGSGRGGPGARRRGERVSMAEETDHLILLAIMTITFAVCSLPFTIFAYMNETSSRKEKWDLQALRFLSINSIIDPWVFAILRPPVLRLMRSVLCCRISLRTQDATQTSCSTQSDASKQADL
T cell modulator: modulates CD8 T cell binding to vesicles | 2C CD8+ T cell-vesicle binding, flow cytometry; hits give low values | response (vesicle binding), % at 7 µM | hit rate 0.068% among 330,000;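 active = response, share of CD8 T cells binding vesicles, and their 90th percentile fluorescence all below set limits, cut at about 80% in these data, passing the limit was not always enough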;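 note: values below 100% mean blocked vesicle binding to the CD8+ T cells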
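Material: murine 2C transgenic CD8+ T lymphocytes / Also added: QL9-peptide-loaded Drosophila micro-vesicles bearing Ld, ICAM-1 and B7-1 / Schedule: binding step 1.5 h, 37 °C, antibody labelling 20 min, ice / Signal: flow cytometry, PE anti-B7-1 (FL2) versus Alexa647 anti-CD8 (FL8), PFA-fixed / Evaluation: percent CD8+ FL2 mean versus row control / Benchmarks: naked versus QL9-loaded vesicles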
MC4R antagonist: human MC4R antagonism in cAMP assay | inhibition, % at 6.5 µM | MC4R-expressing cells, MTII-stimulated cAMP, LANCE TR-FRET | AID 540295 | hit rate 0.48% among 360,000 | P32245;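 active = inhibition above its plate's cutoff, the mean of tested wells on that plate plus 3 SD, cut at about 29% in these data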
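Test system: U2OS cells stably expressing human melanocortin 4 receptor (MC4R); also added: Melanotan II challenge; compound: 6.5 µM single dose; timing: 30-min compound preincubation, 1-h Melanotan II challenge, 1-h detection, room temperature; signal: Eu-cAMP/anti-cAMP TR-FRET, emission 671 nm; repeats: one well per compound, no replicates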
EP2 modulator: EP2 receptor (human) modulation. EP2-expressing cells, cAMP HTRF FRET, PGE2 co-stimulation. induction, % at 25 µM. hit rate 0.83% among 260,000. AID 940;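 active = compounds whose cAMP rise, as percent of the full-agonist control response, exceeds 60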;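 note: rat C6 glioma line stably carrying human EP2 under a CMV promoter; the protocol text gives 20 µM as final concentration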
MC4R barr agon: agonists of human melanocortin 4 receptor (MC4R) beta-arrestin; P32245; U2OS MC4R beta-arrestin complementation, luminescence; percent of melanotan II response, DMSO zero; activation, % at 8.9 µM; hit rate 0.98% among 360,000; AID 540308;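 active = activation above a per-plate cutoff, the mean activation of sample wells on that plate plus 3 SD, cut at about 8% in these data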
Exocytosis inh: blocks lytic granule exocytosis | TALL-104 LAMP-1 surface exposure, flow cytometry; cells stimulated with thapsigargin and PMA | hit rate 0.66% among 360,000 | inhibition, % at 10 µM | AID 651702;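 active = inhibition above about 55%, limit read from the data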
MC4R barr ag: human MC4R beta-arrestin agonism confirmation. shares compounds with MC4R barr agon. U2OS MC4R beta-arrestin recruitment, luminescence; scaled DMSO 0%, Melanotan II 100%. activation, % at 8.9 µM. hit rate 31% among 2,400;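 active = mean activation across replicates above the hit cutoff set in the earlier primary screen, cut at about 8% in these data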
MOR DOR agonist: activates mu-delta opioid heterodimer, MC4R agonist counter-screen. hit rate 5.8% among 2,400. activation, % at 9.2 µM. U2OS PathHunter beta-arrestin, beta-gal luminescence; percent of deltorphin B response, DMSO zero. AID 602194. shares compounds with MC4R barr agon;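 active = mean activation across replicates exceeds the hit threshold derived in the earlier primary screen, cut at about 18% in these data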
Each line names hits and unclear results; the compound was inactive in the other large screens (follow-up assays come after a bar, where shown); ! = not confirmed by another sample.

Cc1cc(C(=O)COC(=O)CNC(=O)c2ccc(Cl)c(Cl)c2)c(C)n1Cc1ccco1	MC4R barr agon 11.7 | MC4R barr ag inactive | MOR DOR agonist inactive
CCCCC(=O)Nc1cccc(NC(=S)NC(=O)Cc2ccccc2)c1	none
CCCn1nnc(NC(=O)c2ccc(-c3cc(Cl)ccc3Cl)o2)n1	MC4R barr agon 9.6 | MC4R barr ag inactive | MOR DOR agonist inactive
O=C(Nc1ccc(F)cc1F)c1c(C(F)(F)F)ccnc1Oc1cccc(C(F)(F)F)c1	MC4R barr agon 19.9 | MC4R barr ag inactive | MOR DOR agonist inactive
Cc1ccc(OCc2ccc(C(=O)Nc3nc4ccccc4n3C)o2)c([N+](=O)[O-])c1	none
COc1ccc(NC(=O)/C=C/C(=O)O)c([N+](=O)[O-])c1	none
CSc1nsc(SC)c1C(=O)Nc1ccc(C)cc1	none
Oc1ccccc1-c1nnco1	none (no result: PGE2 EP2 inh, T cell modulator, EP2 modulator)
CC(C)CCNC(=O)c1nn(Cc2ccccc2)c(=O)c2ccccc12	none (no result: PGE2 EP2 inh, EP2 modulator)
Cc1ccc2c(c1)CCO[C@]21O[C@H](CCO)C[C@H](O)[C@H]1O	none (no result: PGE2 EP2 inh, T cell modulator, EP2 modulator)
COc1ccc(-c2nc(-c3ccccc3)cs2)cc1OC	none (no result: T cell modulator, MC4R antagonist, MC4R barr agon, Exocytosis inh)
CCOC(=O)c1[nH]c(C)c(C(=O)OCc2ccccc2F)c1C	MC4R barr agon 26 (no result: PGE2 EP2 inh, EP2 modulator) | MC4R barr ag inactive | MOR DOR agonist inactive
Cc1ccc(-c2nn(-c3ccccc3)cc2/C=C/C(=O)Nc2nccs2)cc1	MC4R barr agon 18.8 | MC4R barr ag inactive | MOR DOR agonist inactive
Cn1nnnc1SCC(=O)C(C)(C)C	none
Cc1noc(C)c1NC(=O)N(C)C[C@H]1Oc2ccc(NC(=O)C3CCCCC3)cc2C(=O)N([C@H](C)CO)C[C@@H]1C	none (no result: PGE2 EP2 inh, EP2 modulator)
CCOc1ccc(S(=O)(=O)NCCC(=O)NCC(c2cccs2)N2CCOCC2)cc1 (stereo not drawn)	none (no result: PGE2 EP2 inh, EP2 modulator)
CC/C(=C\c1oc2cc3ccccc3cc2[n+]1CC)Nc1ccccc1	none
CCOC(=O)Cc1csc(NC(=S)NC(=O)C(C)(C)C)n1	none
CCN1CCN(Cc2ccc(NC(=O)c3cc(NC(=O)c4cc5cccc(OC)c5o4)cc(OC)c3)cc2C(F)(F)F)CC1	MC4R barr agon 28.6! | MC4R barr ag 37.0 | MOR DOR agonist inactive
Cc1cc(NC(=O)Cc2csc(-c3ccccc3)n2)ccc1Br	MC4R barr agon 14.8 | MC4R barr ag inactive | MOR DOR agonist inactive
Cc1cc(SCc2cc(=O)[nH]c3ccccc23)nc2ccccc12	MC4R barr agon 12 | MC4R barr ag inactive | MOR DOR agonist inactive
O=C(CSc1ccc(F)cc1)NC(=O)NCc1ccccc1	none
COc1ccc(NC(=O)Cn2cnc3c(cnn3-c3ccc(C)c(C)c3)c2=O)c(OC)c1	MC4R barr agon 11.9 | MC4R barr ag 15.4 | MOR DOR agonist inactive
CN(C)c1ccc(NC(=O)/C=C/c2c(Cl)cccc2Cl)cc1	MC4R barr agon 10.4 | MC4R barr ag inactive | MOR DOR agonist inactive
Cc1ccc(C(=O)NCC(=O)N2CCCN(S(=O)(=O)c3ccc(C)cc3)CC2)cc1	none (no result: PGE2 EP2 inh, T cell modulator, EP2 modulator)
CC(C)(C)n1nnnc1C(c1ccc(Cl)cc1)N1CCCc2ccccc21 (stereo not drawn)	none
COC(=O)n1c(=S)oc2cc(Cl)ccc21	none (no result: MC4R antagonist, MC4R barr agon, Exocytosis inh)
CC1(C)Oc2ccc3ccc(=O)oc3c2/C(=C/Nc2ccc(O)cc2)C1=O	MC4R barr agon 11.0 | MC4R barr ag 23.0 | MOR DOR agonist inactive
C/C(=N/NC(=O)CSCc1ccc(Cl)cc1)c1cccc(NC(=O)c2ccccc2)c1	MC4R barr agon 22 | MC4R barr ag inactive | MOR DOR agonist inactive
COc1ccc(N2CCN(c3cc(C)c4ccccc4n3)CC2)cc1	MC4R barr agon 16.1 | MC4R barr ag inactive | MOR DOR agonist inactive
Cc1ccccc1N/C(SCc1cccc(Br)c1)=C(/C#N)C(N)=O	MC4R barr agon 22.5 | MC4R barr ag inactive | MOR DOR agonist inactive
c1ccc(Cc2nnc(-c3ccccc3)o2)cc1	MC4R barr agon 15.3 | MC4R barr ag 24.6 | MOR DOR agonist 19.4
